Measurements as given in ChEMBL document CHEMBL1149043, “Antiplatelet constituents of formosan Rubia akane” (1994).

Legend:
Platelet [1] = test: Inhibition of platelet activating factor-induced platelet aggregation in rabbit platelet assessed as aggregation at 300 uM treated 3 mins before platelet activating factor challenge by turbidimetric method; type: functional, Oryctolagus cuniculus
Method in brief: (§1)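 Washed rabbit platelets (EDTA PRP, 4.5×10^8/ml, Tyrode's with 0.35% BSA) were preincubated 3 min at 37° with agent at 300 μM or 0.5% DMSO control. Percent aggregation was read turbidimetrically and reported as mean±SEM (n) with significance versus control.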

Platelet [2] = test: Inhibition of arachidonic acid-induced platelet aggregation in rabbit platelet assessed as aggregation at 300 uM treated 3 mins before arachidonic acid challenge by turbidimetric method; type: functional, Oryctolagus cuniculus; design: scale not given: the % may be the effect or the level left; method in brief: as §1
Platelet [3] = test: Inhibition of thrombin-induced platelet aggregation in rabbit platelet assessed as aggregation at 300 uM treated 3 mins before thrombin challenge by turbidimetric method; type: functional, Oryctolagus cuniculus; method in brief: as §1
Platelet [4] = test: Inhibition of collagen-induced platelet aggregation in rabbit platelet assessed as aggregation at 300 uM treated 3 mins before collagen challenge by turbidimetric method; type: functional, Oryctolagus cuniculus; method in brief: as §1
Platelet [5] = test: Inhibition of thrombin-induced platelet aggregation in rabbit platelet assessed as aggregation at 50 uM treated 3 mins before thrombin challenge by turbidimetric method; type: functional, Oryctolagus cuniculus; design: scale not given: the % may be the effect or the level left
Method in brief: (§2)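 Rabbit platelets, washed from EDTA PRP and suspended at 4.5×10^8/ml in Tyrode's/0.35% BSA, were preincubated 3 min at 37° with agent at 50 μM, with 0.5% DMSO as control. Turbidimetric percent aggregation is given as mean±SEM (n).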

Platelet [6] = test: Inhibition of collagen-induced platelet aggregation in rabbit platelet assessed as aggregation at 50 uM treated 3 mins before collagen challenge by turbidimetric method; type: functional, Oryctolagus cuniculus; design: scale not given: the % may be the effect or the level left; method in brief: as §2
Platelet [7] = test: Inhibition of platelet activating factor-induced platelet aggregation in rabbit platelet assessed as aggregation at 50 uM treated 3 mins before platelet activating factor challenge by turbidimetric method; type: functional, Oryctolagus cuniculus; design: scale not given: the % may be the effect or the level left; method in brief: as §2
Platelet [8] = test: Inhibition of arachidonic acid-induced platelet aggregation in rabbit platelet assessed as aggregation at 50 uM treated 3 mins before arachidonic acid challenge by turbidimetric method; type: functional, Oryctolagus cuniculus; design: scale not given: the % may be the effect or the level left; method in brief: as §2
Platelet [9] = test: Antiplatelet activity against rabbit platelet assessed as inhibition of arachidonic acid-induced platelet aggregation treated 3 mins before arachidonic acid challenge by turbidimetric method; type: functional, cell-based; settings: Oryctolagus cuniculus
Platelet [10] = test: Antiplatelet activity against rabbit platelet assessed as inhibition of collagen-induced platelet aggregation treated 3 mins before collagen challenge by turbidimetric method; type: functional, cell-based; settings: Oryctolagus cuniculus

| Structure (SMILES) | Platelet aggregation (Platelet [1]) | Activity (Platelet [2]) | Percent platelet aggregation (Platelet [3]) | Platelet aggregation (Platelet [4]) | Activity (Platelet [5]) | Activity (Platelet [6]) | Activity (Platelet [7]) | Activity (Platelet [8]) | Activity (Platelet [9]) | Activity (Platelet [10]) |
| --- | --- | --- | --- | --- | --- | --- | --- | --- | --- | --- |
| CC(=O)O[C@H]1[C@H](O)[C@@H](CO)O[C@@H](Oc2cc3c(c(O)c2C)C(=O)c2ccc(O)cc2C3=O)[C@@H]1O[C@@H]1O[C@H](C)[C@@H](O)[C@H](O)[C@@H]1O | 81.5% | 90.6% | 82.4% | 82.4% |  |  |  |  |  |  |
| O=C1c2ccccc2C(=O)c2c(O)cc(O)cc21 [XANTHOPURPURIN] | 82.6% | 85% | 86.9% | 3.8% |  |  |  |  |  |  |
| CC(=O)Oc1ccccc1C(=O)O [ASPIRIN] |  |  |  |  | 91.9% | 85.4% | 90.5% | 0% |  |  |
| COC(=O)c1c2c(c3ccccc3c1O)OC(C)(C)C=C2 [MOLLUGIN] | 62.5% | 0% | 90.9% | 34.1% |  |  |  |  | Dose-dependent effect |  |
| Cc1ccc2c(c1O)C(=O)c1ccccc1C2=O | 82.3% | 81.6% | 88.7% | 85.7% |  |  |  |  |  |  |
| O=C1c2ccccc2C(=O)c2c1cc(O[C@@H]1O[C@H](CO[C@@H]3OC[C@@H](O)[C@H](O)[C@H]3O)[C@@H](O)[C@H](O)[C@H]1O)c(CO)c2O [LUCIDIN PRIMEVOROSIDE] | 89.1% | 88.5% | 92.2% | 83.5% |  |  |  |  |  |  |
| O=C1c2ccccc2C(=O)c2c(O)cc(O[C@@H]3O[C@H](CO)[C@@H](O)[C@H](O)[C@H]3O)cc21 | 65.5% | 71.9% | 85.2% | 0% |  |  |  |  |  | Dose-dependent effect |
| COC(=O)c1c(CC=C(C)C)c(O[C@@H]2O[C@H](CO)[C@@H](O)[C@H](O)[C@H]2O)c2ccccc2c1O[C@@H]1O[C@H](CO)[C@@H](O)[C@H](O)[C@H]1O | 90.3% | 86.9% | 91.3% | 81.2% |  |  |  |  |  |  |
| Cc1c(O[C@@H]2O[C@H](CO)[C@@H](O)[C@H](O)[C@H]2O[C@@H]2O[C@H](C)[C@@H](O)[C@H](O)[C@@H]2O)cc2c(c1O)C(=O)c1ccc(O)cc1C2=O | 89.4% | 83.4% | 87% | 84% |  |  |  |  |  |  |
| Cc1c(O)cc2c(c1O)C(=O)c1ccc(O)cc1C2=O | 77.8% | 83% | 85.5% | 8.2% |  |  |  |  |  | Dose-dependent effect |
